# The M2OR odorant receptor database
# Tests used:
# Settings in all cases: stereoisomer not certain
# O5AN1 = tested on: T1, O5AN1
# T1 sequence (whole entry): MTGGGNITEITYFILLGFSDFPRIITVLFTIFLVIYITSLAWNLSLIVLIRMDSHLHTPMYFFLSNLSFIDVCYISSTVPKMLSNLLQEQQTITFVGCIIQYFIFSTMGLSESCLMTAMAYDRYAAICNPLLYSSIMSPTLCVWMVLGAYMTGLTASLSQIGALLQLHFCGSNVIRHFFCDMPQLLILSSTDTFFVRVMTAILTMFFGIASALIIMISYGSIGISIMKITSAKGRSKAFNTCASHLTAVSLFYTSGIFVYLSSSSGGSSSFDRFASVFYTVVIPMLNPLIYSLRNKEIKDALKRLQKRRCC
# How it was run: (§1)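 Assay methods differ from source to source, frequently being transient luciferase assays in mammalian cell lines. For each receptor–molecule pair, the label responsive (active) applies when the original authors judged the measured signal statistically different from baseline, and non-responsive (inactive) applies otherwise.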
# OR10A7 (Homo sapiens) = target: T2, OR10A7 (Homo sapiens) (UniProt Q8NGE5)
# T2 sequence (whole entry): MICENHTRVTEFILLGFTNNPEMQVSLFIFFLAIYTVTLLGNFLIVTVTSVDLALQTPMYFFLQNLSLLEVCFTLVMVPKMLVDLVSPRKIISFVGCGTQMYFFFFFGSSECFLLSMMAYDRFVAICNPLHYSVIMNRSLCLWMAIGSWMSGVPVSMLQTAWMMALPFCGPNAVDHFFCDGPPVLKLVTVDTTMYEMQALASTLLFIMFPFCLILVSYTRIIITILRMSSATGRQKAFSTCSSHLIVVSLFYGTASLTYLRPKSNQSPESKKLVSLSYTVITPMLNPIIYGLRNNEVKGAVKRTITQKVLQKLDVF
# How it was run: as §1
# OR10A2 (Homo sapiens) = target: T3, OR10A2 (Homo sapiens) (UniProt Q9H208)
# T3 sequence (whole entry): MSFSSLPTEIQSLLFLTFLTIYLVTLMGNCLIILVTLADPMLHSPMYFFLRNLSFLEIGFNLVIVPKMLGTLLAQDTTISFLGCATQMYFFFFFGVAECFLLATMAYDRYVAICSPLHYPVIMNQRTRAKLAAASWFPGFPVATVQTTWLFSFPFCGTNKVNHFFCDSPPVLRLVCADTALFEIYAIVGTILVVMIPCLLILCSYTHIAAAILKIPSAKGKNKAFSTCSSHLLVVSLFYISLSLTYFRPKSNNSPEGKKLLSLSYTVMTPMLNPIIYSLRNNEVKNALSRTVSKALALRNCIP
# How it was run: as §1
# OR10A3 (Homo sapiens) = target: T4, OR10A3 (Homo sapiens) (UniProt P58181)
# T4 sequence (whole entry): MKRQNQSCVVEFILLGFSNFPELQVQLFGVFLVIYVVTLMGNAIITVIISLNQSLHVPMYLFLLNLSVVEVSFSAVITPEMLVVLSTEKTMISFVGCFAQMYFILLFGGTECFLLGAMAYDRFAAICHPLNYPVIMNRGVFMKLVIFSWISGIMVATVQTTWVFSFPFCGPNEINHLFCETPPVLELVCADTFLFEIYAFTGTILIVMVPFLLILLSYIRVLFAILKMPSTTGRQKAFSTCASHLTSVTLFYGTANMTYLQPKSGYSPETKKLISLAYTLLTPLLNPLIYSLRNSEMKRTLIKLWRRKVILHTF
# How it was run: as §1
# OR10A4 (Homo sapiens) = target: T5, OR10A4 (Homo sapiens) (UniProt Q9H209)
# T5 sequence (whole entry): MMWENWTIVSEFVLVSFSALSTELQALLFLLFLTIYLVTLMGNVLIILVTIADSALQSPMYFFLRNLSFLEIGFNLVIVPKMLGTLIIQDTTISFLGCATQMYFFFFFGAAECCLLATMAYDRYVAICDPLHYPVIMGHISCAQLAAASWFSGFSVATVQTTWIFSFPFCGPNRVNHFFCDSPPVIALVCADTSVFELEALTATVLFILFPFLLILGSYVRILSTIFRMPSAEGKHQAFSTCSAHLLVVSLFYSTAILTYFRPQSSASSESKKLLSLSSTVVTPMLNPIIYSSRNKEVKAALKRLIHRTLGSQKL
# How it was run: as §1
# OR10A5 (Homo sapiens) = target: T6, OR10A5 (Homo sapiens) (UniProt Q9H207)
# T6 sequence (whole entry): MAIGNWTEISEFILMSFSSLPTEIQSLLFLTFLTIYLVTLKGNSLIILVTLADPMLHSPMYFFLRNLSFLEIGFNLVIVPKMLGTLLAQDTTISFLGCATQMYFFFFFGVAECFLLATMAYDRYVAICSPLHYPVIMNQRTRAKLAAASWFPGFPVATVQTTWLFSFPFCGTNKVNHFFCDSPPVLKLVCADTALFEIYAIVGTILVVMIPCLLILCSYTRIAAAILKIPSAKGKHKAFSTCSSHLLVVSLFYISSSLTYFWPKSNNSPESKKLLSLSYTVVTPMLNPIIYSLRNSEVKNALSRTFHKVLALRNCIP
# How it was run: as §1
# OR10A6 (Homo sapiens) = target: T7, OR10A6 (Homo sapiens) (UniProt Q8NH74)
# T7 sequence (whole entry): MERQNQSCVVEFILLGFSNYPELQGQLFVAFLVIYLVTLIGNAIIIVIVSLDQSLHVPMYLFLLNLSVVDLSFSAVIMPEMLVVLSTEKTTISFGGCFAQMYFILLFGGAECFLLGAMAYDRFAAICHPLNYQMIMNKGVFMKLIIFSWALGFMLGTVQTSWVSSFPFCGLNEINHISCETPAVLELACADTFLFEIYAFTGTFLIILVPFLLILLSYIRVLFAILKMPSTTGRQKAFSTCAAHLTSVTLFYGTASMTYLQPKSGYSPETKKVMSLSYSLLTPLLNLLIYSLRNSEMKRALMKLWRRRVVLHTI
# How it was run: as §1
# OR10AD1 (Homo sapiens) = target: T8, OR10AD1 (Homo sapiens) (UniProt Q8NGE0)
# T8 sequence (whole entry): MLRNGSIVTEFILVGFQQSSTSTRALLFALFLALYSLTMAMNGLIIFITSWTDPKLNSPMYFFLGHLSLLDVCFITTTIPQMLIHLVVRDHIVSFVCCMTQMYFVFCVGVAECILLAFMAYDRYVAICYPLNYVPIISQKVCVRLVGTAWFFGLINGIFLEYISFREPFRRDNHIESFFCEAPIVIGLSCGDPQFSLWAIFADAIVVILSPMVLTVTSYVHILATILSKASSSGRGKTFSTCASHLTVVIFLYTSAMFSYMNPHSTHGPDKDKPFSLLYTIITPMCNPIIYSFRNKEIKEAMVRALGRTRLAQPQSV
# How it was run: as §1
# OR10AG1 (Homo sapiens) = target: T9, OR10AG1 (Homo sapiens) (UniProt Q8NH19)
# T9 sequence (whole entry): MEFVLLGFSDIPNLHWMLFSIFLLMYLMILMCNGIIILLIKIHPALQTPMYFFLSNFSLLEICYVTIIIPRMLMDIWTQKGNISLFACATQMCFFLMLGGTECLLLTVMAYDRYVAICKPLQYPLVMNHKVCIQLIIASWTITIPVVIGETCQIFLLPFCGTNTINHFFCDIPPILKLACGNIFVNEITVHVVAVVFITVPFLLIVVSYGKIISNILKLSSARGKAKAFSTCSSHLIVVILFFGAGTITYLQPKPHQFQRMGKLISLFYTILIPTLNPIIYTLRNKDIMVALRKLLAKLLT
# How it was run: as §1
# OR10C1 (Homo sapiens) = target: T10, OR10C1 (Homo sapiens) (UniProt Q96KK4)
# T10 sequence (whole entry): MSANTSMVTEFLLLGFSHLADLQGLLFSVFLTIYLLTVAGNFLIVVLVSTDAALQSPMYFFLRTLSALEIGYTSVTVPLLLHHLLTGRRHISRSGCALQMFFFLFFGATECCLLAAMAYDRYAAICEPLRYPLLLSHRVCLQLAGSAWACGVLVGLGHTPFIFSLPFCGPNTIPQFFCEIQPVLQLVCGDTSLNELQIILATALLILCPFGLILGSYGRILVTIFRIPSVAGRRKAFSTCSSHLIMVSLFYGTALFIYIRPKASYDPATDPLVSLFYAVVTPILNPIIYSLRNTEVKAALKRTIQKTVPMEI
# How it was run: as §1
# OR10D3 (Homo sapiens) = target: T11, OR10D3 (Homo sapiens) (UniProt Q8NH80)
# T11 sequence (whole entry): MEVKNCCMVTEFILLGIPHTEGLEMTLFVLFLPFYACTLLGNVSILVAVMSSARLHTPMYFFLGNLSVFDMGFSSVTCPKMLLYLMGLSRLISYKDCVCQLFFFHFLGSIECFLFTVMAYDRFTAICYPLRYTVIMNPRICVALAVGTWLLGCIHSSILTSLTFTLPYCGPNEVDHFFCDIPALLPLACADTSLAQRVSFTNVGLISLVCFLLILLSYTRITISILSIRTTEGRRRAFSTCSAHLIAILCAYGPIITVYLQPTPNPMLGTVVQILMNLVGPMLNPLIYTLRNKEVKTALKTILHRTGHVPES
# How it was run: as §1
# OR10AC1 (Homo sapiens) = OR10AC1 (Homo sapiens) (UniProt Q8NH08)
# Sequence of OR10AC1 (Homo sapiens) (Q8NH08 whole entry): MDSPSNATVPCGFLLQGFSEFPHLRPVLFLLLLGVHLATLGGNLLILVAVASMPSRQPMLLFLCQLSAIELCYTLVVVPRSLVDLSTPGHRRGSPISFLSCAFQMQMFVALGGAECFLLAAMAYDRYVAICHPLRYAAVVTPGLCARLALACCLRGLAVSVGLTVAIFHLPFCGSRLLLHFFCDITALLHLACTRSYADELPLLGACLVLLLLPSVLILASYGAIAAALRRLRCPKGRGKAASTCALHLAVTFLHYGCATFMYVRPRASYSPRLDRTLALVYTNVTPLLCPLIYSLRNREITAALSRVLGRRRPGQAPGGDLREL
# How it was run: as §1
compound,measurement,setting,value
CC1CC=CCCCCCCCCC(=O)C1 (configuration not stated),odorant receptor agonist call,O5AN1,active
CC(C)CS,odorant receptor agonist call,OR10A7 (Homo sapiens),inactive
CC(CO)CS (configuration not stated),odorant receptor agonist call,OR10A2 (Homo sapiens),inactive
same,odorant receptor agonist call,OR10A3 (Homo sapiens),inactive
same,odorant receptor agonist call,OR10A4 (Homo sapiens),inactive
same,odorant receptor agonist call,OR10A5 (Homo sapiens),inactive
same,odorant receptor agonist call,OR10A6 (Homo sapiens),inactive
same,odorant receptor agonist call,OR10A7 (Homo sapiens),inactive
same,odorant receptor agonist call,OR10AD1 (Homo sapiens),inactive
same,odorant receptor agonist call,OR10AG1 (Homo sapiens),inactive
same,odorant receptor agonist call,OR10C1 (Homo sapiens),inactive
same,odorant receptor agonist call,OR10D3 (Homo sapiens),inactive
O=C1CCCCCC=CCCCCCCCCO1,odorant receptor agonist call,O5AN1,inactive
O=C1CCCCCCCCCC1,odorant receptor agonist call,O5AN1,inactive
CC1CCCCCCCCCCCCC(=O)C1 (configuration not stated),odorant receptor agonist call,O5AN1,active
same,odorant receptor agonist call,OR10A2 (Homo sapiens),inactive
same,odorant receptor agonist call,OR10A4 (Homo sapiens),inactive
same,odorant receptor agonist call,OR10A5 (Homo sapiens),inactive
same,odorant receptor agonist call,OR10A6 (Homo sapiens),inactive
same,odorant receptor agonist call,OR10A7 (Homo sapiens),inactive
same,odorant receptor agonist call,OR10AC1 (Homo sapiens),inactive
same,odorant receptor agonist call,OR10AD1 (Homo sapiens),inactive
same,odorant receptor agonist call,OR10AG1 (Homo sapiens),inactive
same,odorant receptor agonist call,OR10C1 (Homo sapiens),inactive
CCC(=O)OCCCc1ccccc1,odorant receptor agonist call,OR10A6 (Homo sapiens),inactive
O=C1CCCCCCCCCCCCCC1,odorant receptor agonist call,O5AN1,active
O=C1CCCCCCCCC1,odorant receptor agonist call,O5AN1,inactive
